Calls of active or inactive are those of the source. The calls are words filed in the database; no cut-off is given here.
Assays:
Schistosoma mansoni [1] = assay: Antischistosomal activity against schistosomula larval stage of Schistosoma mansoni assessed as effect on motility at 10 uM after 24 hrs; assay type: functional, organism-based
Procedure, shortened: (§1)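 24 h cultured, mechanically transformed S. mansoni schistosomula (~120/well) in Basch medium, exposed to compound at 10 µM final (DMSO stock 1.6 mM) in 384-well format; DMSO and auranofin controls, 16 wells each. Incubated 24 h, 37°C, 5% CO2, then high-content imaging scored motility and phenotype.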

Candida albicans = assay: Antimicrobial activity against Candida albicans assessed as inhibition of microbial growth at 0.03125 to 0.5 mg/ml measured every 20 mins for 24 hrs by spectrophotometry; assay type: functional, organism-based
Procedure, shortened: (§2)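 Broth microdilution: colony suspensions grown overnight at 37°C with shaking, standardised to McFarland 0.5, inoculated at final 5 × 10^5 cfu mL^-1 into nutrient broth holding serially diluted test solution. Rifampicin (61 µM) as control; untreated wells included. 37°C, 300 rpm shaking, OD600 read every 20 min over 24 h.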

[2] = test system: Mycolicibacterium smegmatis; assay: Antimicrobial activity against Mycobacterium smegmatis assessed as inhibition of microbial growth at 0.03125 to 0.5 mg/ml measured every 20 mins for 24 hrs by spectrophotometry; assay type: functional, organism-based; procedure, shortened: as §2
Staphylococcus aureus = assay: Antimicrobial activity against Staphylococcus aureus assessed as inhibition of microbial growth at 0.03125 to 0.5 mg/ml measured every 20 mins for 24 hrs by spectrophotometry; assay type: functional, organism-based; procedure, shortened: as §2
Pseudomonas aeruginosa = assay: Antimicrobial activity against Pseudomonas aeruginosa assessed as inhibition of microbial growth at 0.03125 to 0.5 mg/ml measured every 20 mins for 24 hrs by spectrophotometry; assay type: functional, organism-based; procedure, shortened: as §2
Escherichia coli [3] = assay: Antimicrobial activity against Escherichia coli assessed as inhibition of microbial growth at 0.03125 to 0.5 mg/ml measured every 20 mins for 24 hrs by spectrophotometry; assay type: functional, organism-based; procedure, shortened: as §2
Schistosoma mansoni [4] = assay: Antischistosomal activity against schistosomula larval stage of Schistosoma mansoni assessed as effect on phenotype at 10 uM after 24 hrs; assay type: functional, organism-based; procedure, shortened: as §1
HepG2 = assay: Cytotoxicity against human HepG2 at <200 uM after 20 hrs by MTT assay; assay type: cell-based; settings: hepg2, 20 h
Procedure, shortened: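 HepG2 seeded 2.0 × 10^4/well in modified BME with 10% FBS, L-Gln, non-essential amino acids and antibiotic/antimycotic; 24 h at 37°C, 5% CO2 before dosing at 100-0.01 µM final. After 20 h, MTT added for 4 h; formazan dissolved in DMSO:isopropanol (1:1), A570 read. 1% DMSO and 1% Triton X-100 controls; blank-corrected; three data sets.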

Escherichia coli [5] = assay: Growth stimulation of Escherichia coli at >100 uM measured every 20 mins for 24 hrs by spectrophotometry; assay type: organism-based
Procedure, shortened: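 E. coli in nutrient broth with serially diluted compound, final inoculum 5 × 10^5 cfu mL^-1. Incubated 37°C with 300 rpm shaking, OD600 read every 20 min for 24 h. Data given as OD600 percentage of no-drug control wells, mean ± error.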

Structure (SMILES)	Activity (Schistosoma mansoni [1])	Activity (Candida albicans)	Activity [2]	Activity (Staphylococcus aureus)	Activity (Pseudomonas aeruginosa)	Activity (Escherichia coli [3])	Activity (Schistosoma mansoni [4])	Activity (HepG2)	Activity (Escherichia coli [5])
C[C@@H]1CC(=O)[C@@H]2[C@H](CC[C@H](O)[C@]2(O)COC(=O)c2ccc(O)cc2)[C@@]12C[C@@H](c1ccoc1)OC2=O	inactive	inactive	inactive	inactive	inactive	inactive	inactive	Non-Toxic	–
C[C@@H]1C[C@@]2(O)OC[C@]3(O)[C@H]2[C@H](CC[C@@H]3O)[C@@]12C[C@@H](c1ccoc1)OC2=O	inactive	inactive	inactive	inactive	inactive	inactive	inactive	Non-Toxic	–
CC(=O)OC[C@]1(CC(O)c2ccoc2)[C@H](C)C[C@H](O)[C@]2(COC(C)=O)[C@@H]1CC[C@H](O)[C@]21CO1 (stereo partly drawn)	inactive	inactive	inactive	inactive	inactive	inactive	inactive	Non-Toxic	Dose-dependent effect
C[C@@H]1C[C@@]2(O)OC[C@@]3(O)[C@@H](O)CC[C@@H]4[C@]1(CC(O)c1ccoc1)C(=O)OC[C@]423 (stereo partly drawn)	inactive	inactive	inactive	inactive	inactive	inactive	inactive	Non-Toxic	–
CC(=O)OC[C@@]12[C@@H]3CC[C@H](O)[C@]1(O)CO[C@]2(O)C[C@@H](C)[C@]31C[C@@H](c2ccoc2)OC1=O	inactive	inactive	inactive	inactive	inactive	inactive	inactive	Non-Toxic	–
CC(=O)OC[C@]1(CCC2=CC(O)OC2=O)[C@H](C)C[C@H](O)[C@]2(COC(C)=O)[C@@H]1CC[C@H](O)[C@]21CO1 (stereo partly drawn)	inactive	inactive	inactive	inactive	inactive	inactive	inactive	Non-Toxic	Dose-dependent effect
C[C@@H]1C[C@H](O)[C@]23CO[C@](O)(CC[C@@H]2[C@@]12C[C@@H](c1ccoc1)OC2=O)[C@@H]3CO	inactive	inactive	inactive	inactive	inactive	inactive	inactive	Non-Toxic	–
